Test [1] deals with Jurkat. The test is described as follows: Cell cycle arrest in human Jurkat cells by accumulation of cells at G2/M phase at 7 to 250 nM after by propidium iodide staining-based flow cytometry. It counts as functional. The conditions noted are these: TDE = time-dependent effect. The method, boiled down:
(§1)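 5×10^5 exponentially growing cells treated with compound (7–250 nM range for 24 h; 30 nM for 24 and 48 h), collected, fixed in ice-cold 70% ethanol, lysed with buffer containing RNase A and 0.1% Triton X-100, PI-stained, and DNA content analysed by flow cytometry; phase distribution from DNA histograms. Mean ± SEM of three independent experiments.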
On the technique in general: A flow cytometer gives signals particle by particle.

Test [2] relates to Jurkat. The test is described as follows: Induction of apoptosis in human Jurkat cells assessed as depolarization of mitochondrial membrane potential measured as annexin-V positive cells at 50 nM after 24 hrs by annexin-V-FITC and propidium iodide staining based flow cytometry (reference value: 3.0%). It counts as functional.
The subject of test [3] is HeLa. The test can be described thus: Cell cycle arrest in human HeLa cells assessed as increase in accumulation of cells at G2/M phase after 24 hrs by propidium iodide staining-based flow cytometry. It counts as functional. The method, boiled down: as §1
The test system of test [4] is HeLa. The test can be described thus: Cell cycle arrest in human HeLa cells assessed as decrease in accumulation of cells at S phase at 7 to 250 nM after 24 hrs by propidium iodide staining-based flow cytometry. The test is classed as functional. In a few lines:
as §1

The test system of test [5] is Jurkat. The test can be described thus: Induction of apoptosis in human Jurkat cells assessed as activation of caspase-3 at 50 nM by flow cytometry. The test is classed as functional, cell-based. The note with it: TDE = time-dependent effect. In a few lines:
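Jurkat cells exposed to 50 nM compound for 24, 48 and 72 h, fixed in Cytofix buffer 20 min, washed in Perm/Wash, stained 30 min with FITC-conjugated anti-human active caspase-3 fragment antibody; percentage of positive cells by flow cytometry, mean ± SEM of three experiments.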

For test [6], the system named is MCF7. The test is described as follows: Antiproliferative activity against human MCF7 cells after 72 hrs by MTT assay. The test is classed as functional, cell-based. The conditions noted are these: MCF7, 72 h.
For test [7], the system named is Jurkat. The test is described as follows: Induction of apoptosis in human Jurkat cells assessed as depolarization of mitochondrial membrane potential measured as annexin-V positive cells at 50 nM after 72 hrs by annexin-V-FITC and propidium iodide staining based flow cytometry (reference value: 3.0%). It counts as functional.
The nature of test [8]: Inhibition of bovine brain tubulin polymerization after 20 mins by turbidimetry. Also noted: species or system Bos taurus. In a few lines:
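Bovine brain tubulin (10 µM) preincubated with varying compound concentrations in glutamate buffer at 30 °C, chilled to 0 °C, 0.4 mM GTP added, then warmed to 30 °C in spectrophotometer; assembly followed by turbidity at 350 nm.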

Test [9] concerns Jurkat. The test can be described thus: Antiproliferative activity against human Jurkat cells after 72 hrs by MTT assay. The test is classed as functional, cell-based. In a few lines: (§2)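 Cells seeded at 8×10^3 per well (Jurkat, HL-60, K562 in RPMI-1640; MCF7, A549, HeLa in DMEM; all with 10% FBS, penicillin/streptomycin), incubated 18 h at 37 °C, 5% CO2, then exposed to compound at varying concentrations in complete medium for 72 h.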
(Tetrazolium assays rely on reduction of a dye to a coloured formazan, in cell work by metabolically active cells.)

For test [10], the system named is Jurkat. The test can be described thus: Induction of apoptosis in human Jurkat cells assessed as depolarization of mitochondrial membrane potential measured as annexin-V positive cells at 50 nM after 48 hrs by annexin-V-FITC and propidium iodide staining based flow cytometry (reference value: 3.0%). It counts as functional.
The test system of test [11] is Jurkat. The test is described as follows: Induction of apoptosis in human Jurkat cells assessed as increase in annexin-V positive cells after 24 to 72 hrs by annexin-V-FITC and propidium iodide staining based flow cytometry. It counts as functional, cell-based.
Test [12] deals with HL-60. The test can be described thus: Antiproliferative activity against human HL60 cells after 72 hrs by MTT assay. The test is classed as functional, cell-based. The conditions noted are these: HL-60, 72 h.
Test [13] deals with Jurkat. The test can be described thus: Induction of apoptosis in human Jurkat cells assessed as increase in PARP cleavage at 50 nM after 24 hrs by immunoblot method. It counts as functional, cell-based. In a few lines:
(§3)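 Jurkat cells given 50 nM compound for varying times, washed in cold PBS, lysed on ice 30 min, cleared at 15000g, 4 °C; 20 µg protein run on 7.5–15% SDS-PAGE, blotted to PVDF, probed 2 h at room temperature with rabbit anti-PARP or anti-Bcl-2 (1:1000), peroxidase secondary, ECL detection; β-actin reprobe as loading control.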
A general note: Immunoblotting shows a protein as a band on a membrane.

Test [14] concerns HeLa. The test can be described thus: Cell cycle arrest in human HeLa cells by accumulation of cells at G2/M phase at 30 nM after 48 hrs by propidium iodide staining-based flow cytometry (reference value: 12%).
For test [15], the system named is Jurkat. The test can be described thus: Cell cycle arrest in human Jurkat cells assessed as increase in accumulation of cells at G2/M phase at 7 to 250 nM after 24 hrs by propidium iodide staining-based flow cytometry. It counts as functional. In a few lines: as §1
Test [16] has as its system A549. The test can be described thus: Antiproliferative activity against human A549 cells after 72 hrs by MTT assay. It counts as functional, cell-based. The note with it: A549, 72 h.
In test [17] the test system is HeLa. The test is described as follows: Cell cycle arrest in human HeLa cells assessed as decrease in accumulation of cells at G1 phase at 7 to 250 nM after 24 hrs by propidium iodide staining-based flow cytometry. It counts as functional. The method, boiled down: as §1
Test [18] concerns Jurkat. The test is described as follows: Induction of apoptosis in human Jurkat cells assessed as decrease in Bcl2 expression at 50 nM after 24 to 72 hrs by immunoblot method. The test is classed as functional, cell-based. The method, boiled down: as §3
Test [19] relates to K562. The test is described as follows: Antiproliferative activity against human K562 cells after 72 hrs by MTT assay. The test is classed as functional, cell-based. The note with it: K562, 72 h. In a few lines: as §2
The subject of test [20] is Jurkat. The test is described as follows: Induction of apoptosis in human Jurkat cells assessed as increase in ROS production at 50 nM by HE staining based flow cytometry. The test is classed as functional, cell-based. The note with it: TDE = time-dependent effect. In a few lines:
(§4)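 After 24, 48, 72 h with 50 nM compound, Jurkat cells resuspended in HBSS with 2.5 µM HE or 0.1 µM H2DCFDA, 30 min at 37 °C, washed, and read by flow cytometry (excitation 488 nm; emission 585 nm HE, 530 nm DCF). Mean ± SEM of three independent experiments.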

For test [21], the species on record is Bos taurus. The test can be described thus: Displacement of [3H]colchicine from bovine tubulin at 1 uM. The method, boiled down: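 [3H]Colchicine binding inhibition measured with reaction mixtures of 1 µM tubulin, 5 µM [3H]colchicine and 1 µM test compound.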
For test [22], the system named is Jurkat. The test is described as follows: Cell cycle arrest in human Jurkat cells assessed as accumulation of cells at SubG1 phase at 7 to 250 nM after 24 hrs by propidium iodide staining-based flow cytometry. The test is classed as functional. In a few lines: as §1
Test [23] concerns HeLa. The test is described as follows: Antiproliferative activity against human HeLa cells after 72 hrs by MTT assay. It counts as functional, cell-based.
The subject of test [24] is Jurkat. The test can be described thus: Induction of apoptosis in human Jurkat cells assessed as increase in ROS production at 50 nM by H2DCFDA staining based flow cytometry. The test is classed as functional, cell-based. The conditions noted are these: TDE = time-dependent effect. In a few lines:
as §4

The species entered for test [25] is Gallus gallus. The test can be described thus: Inhibition of vascular sprouts in chick embryo aorta assessed as vascular disruption at 10 uM after 30 mins by microscopy. It counts as functional, tissue-based. The method, boiled down: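 Aortic arches from day-14 chick embryos sliced, embedded in Matrigel with complete medium; endothelial sprouts formed over 24–48 h. Compound added at various concentrations and vascular channels imaged before and 30 min after addition.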

The subject of test [26] is HUVEC. The test is described as follows: Induction of apoptosis in HUVEC expressing GFP assessed as formation of membrane blebs at 0.5 uM to 10 uM after 30 mins by confocal microscopy. The note with it: Homo sapiens.
Test [27] relates to HUVEC. The test is described as follows: Induction of apoptosis in HUVEC expressing GFP assessed as decrease in GFP-positive cell area at 0.5 uM to 10 uM after 30 mins by confocal microscopy. Also noted: scale not given: the % may be the effect or the level left.
The species entered for test [28] is Bos taurus. The test is described as follows: Ratio of IC50 for comberestastatin-A4 to IC50 for drug for inhibition of bovine brain tubulin polymerization after 20 mins by turbidimetry.

Molecules are shown by their SMILES. Calls of active or inactive are those of the source. No cut-off for these calls is given here.

Regarding `CCOc1ccc(-c2ncnn2-c2cc(OC)c(OC)c(OC)c2)cc1Cl`, the Activity result in test [1] is “tde”; in [3] it was “Dose-dependent effect”; in test [5] it was “tde”; in test [14], 70%; in [20], “tde”; in [21] it was 75%. Besides, in test [24], the Activity result is “tde”. The result in test [2], in test [4], in test [7], in [10], in test [11] and in test [13] was Active. In addition, the outcome in [15], in test [17], in test [18] and in test [22] was Active. In addition, the IC50 (as a rule, the concentration needed to halve the response being measured) in [6] turned out to be 17 nM; in test [8], 1500 nM; in [9], 3 nM; in [12], 3 nM; in test [16], 10 nM; in [19], 20 nM. In addition, 6 nM corresponded to half-maximal inhibition in test [23] (IC50).
In the case of `CCOc1ccc(-c2ncnn2-c2cc(OC)c(OC)c(OC)c2)cc1`, the Activity result is “tde” in test [1]; 14.4% in test [2]; “Dose-dependent effect” in test [3]; “tde” in test [5]; 44.5% in [7]; 28.4% in test [10]. Also, the Activity in [14] is 70%; in test [20], “tde”; in test [27], 30%; in test [21], 86%; in [24], “tde”. In addition, the result in [4], in test [25], in test [26], in test [11], in test [13] and in test [15] was Active. Also, the outcome in test [17], in test [18] and in test [22] was Active. The IC50 in test [6] turned out to be 50 nM; in [8], 760 nM; in [9], 5 nM; in [12], 20 nM; in [16], 100 nM; in test [23] it was 15 nM. The Ratio IC50 in test [28] stood at 2.
For `COc1cc(-n2ncnc2-c2ccc(SC)cc2)cc(OC)c1OC`, the IC50 stood at 390 nM in test [6]; 3600 nM in [8]; 50 nM in test [9]; 500 nM in test [12]; 800 nM in test [16]; 340 nM in test [19]. Further, the IC50 in test [23] was 150 nM. Also, in test [21], the Activity came out at 38%.
Turning to `COc1cc(-n2ncnc2-c2ccc(C)cc2)cc(OC)c1OC`, the IC50 in test [6] was 540 nM; in [8], 3900 nM; in [9], 300 nM; in test [12], 90 nM; in [16], 1100 nM; in test [19] it was greater than 10000 nM. Besides, in test [23], the IC50 worked out at 250 nM. The same compound gave an Activity in test [21] of 33%.
For the compound `COc1ccc(-c2ncnn2-c2cc(OC)c(OC)c(OC)c2)cc1`, the IC50 in [6] amounted to 360 nM; in [8], 2300 nM; in [9], 50 nM; in [12], 120 nM; in [16], 520 nM; in [19], 950 nM. In addition, in test [23], the IC50 was 280 nM. This compound returned an Activity in test [21] of 55%.

The values above are taken from ChEMBL document CHEMBL1157793, “Synthesis and antitumor activity of 1,5-disubstituted 1,2,4-triazoles as cis-restricted combretastatin analogues” (J Med Chem, 2010).
